The list is not random: actives were taken first. Their share in the collection is about 1.8%.
TCR-CD3 inh: inhibitors of human TCR-CD3 interaction; TAMRA-labeled TCR probe fluorescence, biochemical; inhibition, % at 9.4 µM; 0.37% of 360,000 active; AID 651800; in the data active means inhibition above about 19%;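 further: recombinant mutant TCR 2C K166C tagged with TAMRA read by polarization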
PME-1 primary: blocks human protein phosphatase methylesterase 1; AID 2130; 0.53% of 320,000 active; inhibition, % at 5.9 µM; Q9Y570; recombinant PME-1, FP-Rh probe fluorescence polarization;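 active means inhibition above the campaign mean of all compounds plus 3 SD, cut at about 26% in these data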;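 further: competitive labeling of PME-1 active site by serine hydrolase directed probe; inhibitors block probe labeling so polarization falls and inhibition rises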
Target sequence (Q9Y570 whole entry, looked up): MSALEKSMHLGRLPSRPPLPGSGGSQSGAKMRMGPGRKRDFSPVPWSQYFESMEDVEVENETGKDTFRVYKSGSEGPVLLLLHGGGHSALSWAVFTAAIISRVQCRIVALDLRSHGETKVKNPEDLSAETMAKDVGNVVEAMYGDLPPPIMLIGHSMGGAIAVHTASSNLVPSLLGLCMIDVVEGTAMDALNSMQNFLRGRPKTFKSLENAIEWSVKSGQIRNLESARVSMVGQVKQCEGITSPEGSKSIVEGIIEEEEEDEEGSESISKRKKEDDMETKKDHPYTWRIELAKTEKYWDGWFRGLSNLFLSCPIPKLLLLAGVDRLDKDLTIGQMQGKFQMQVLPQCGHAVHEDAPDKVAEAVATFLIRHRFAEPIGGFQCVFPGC
SIAE primary: inhibitors of human sialic acid acetylesterase SIAE; SIAE FP-Rh probe binding, fluorescence polarization; inhibition, % at 9.66 µM; 0.69% of 370,000 active; AID 1053197;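 active means inhibition above a cutoff: mean of compounds within the control limits plus 3 SD of those, cut at about 17% in these data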
mABHD4 FP: ABHD4 (mouse) inhibition, primary FP screen; Q8VD66; purified mABHD4, FP-Rh probe fluorescence polarization; inhibition, % at 8.92 µM; 0.54% of 370,000 active; AID 720543;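 active means inhibition exceeding the mean over every tested compound plus 3 SD, cut at about 30% in these data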
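Assay system: mABHD4 protein; medium: HEPES pH 7.0, NaCl, Pluronic buffer; dosing: 8.92 µM, single dose; schedule: 45 min + 60 min at 25 °C; signal: FP readout, ex 525 nm / em 598 nm; read-out: normalized percent inhibition of probe labeling; repeats: single replicate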
Fam108B inh: counter-screen for RBBP9 inhibitors: inhibitors of mouse Fam108B; 0.33% of 300,000 active; inhibition, % at 9.51 µM; recombinant Fam108B, FP-Rh probe fluorescence polarization;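 active means inhibition above the screen mean inhibition plus 3 SD, computed separately per campaign, cut at about 18% in these data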;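 further: inhibitors lower polarization as less probe binds the enzyme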
HTRA1 inh: blocks human HTRA1 serine peptidase; Q92743; recombinant HTRA1, FP-rhodamine activity-based probe, fluorescence polarization; inhibition, % at 5.96 µM; 0.5% of 340,000 active; AID 504803; in the data active means inhibition above about 36%
SIAE inh conf: confirmation of human SIAE inhibitors | shares compounds with SIAE primary | inhibition, % at 9.66 µM | SIAE FP-Rh activity-based probe, fluorescence polarization | 13% of 2,300 active;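 active means mean inhibition of the replicates above the hit cutoff set in the primary screen, cut at about 17% in these data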;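 further: inhibitors lower polarization as more probe stays unbound to SIAE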
Of the large screens only hits and unclear results are named; the others gave an inactive call (follow-up assays come after a bar, where shown).

Cn1c(SCC(=O)c2ccc3c(c2)OCO3)nnc1-c1ccccn1	SIAE primary 25 | SIAE inh conf inactive
Cc1[nH]c(C)c(C(=O)/C=C/c2ccc([N+](=O)[O-])cc2)c1C	SIAE primary 25 | SIAE inh conf inactive
COc1ccc(C(=O)NCC(=O)OCC(=O)Nc2ncc(Cl)cc2Cl)cc1[N+](=O)[O-]	none (no result: Fam108B inh)
c1cc2c(cc1-c1cnc3n1CCC3)OCCO2	SIAE primary 17 | SIAE inh conf inactive
COc1cc(Br)cc(/C=C/c2ccc3cccc(O)c3n2)c1O	none
CSc1ccc(C2NC(=O)c3ccccc3N2)cc1 (configuration not stated)	none
COC(=O)[C@]12C[C@H](CC(=O)NCc3ccc(C)o3)C(=O)N(CCc3ccc(OC)c(OC)c3)C1=C[C@H](C(C)C)O[C@@H]2C1CC1	none (no result: TCR-CD3 inh, PME-1 primary, Fam108B inh, HTRA1 inh)
CN(C)c1ccc(C(CNC(=O)c2ccc(C#N)cc2)c2c[nH]c3ccccc23)cc1 (configuration not stated)	SIAE primary 24 | SIAE inh conf inactive
COC(=O)C1CCN(C(=O)COC(=O)c2ccc(OC)c(S(=O)(=O)N3CCCc4ccccc43)c2)CC1	SIAE primary 21 | SIAE inh conf inactive
COc1ccc(NC(=S)c2ccc(N(C)C)cc2)cc1	none
Cc1ccc(OC(=S)Nc2ccc(F)cc2)cc1	none
Nc1ccn([C@@H]2O[C@H](C(=O)NCc3ccc4c(c3)OCO4)[C@@H](O)[C@H]2O)c(=O)n1	SIAE primary 52 (no result: PME-1 primary, Fam108B inh, HTRA1 inh) | SIAE inh conf 49
Cc1cc(C)nc(N2CCCC(C(=O)NC(C)C)C2)n1 (configuration not stated)	SIAE primary 18 | SIAE inh conf inactive
CCCCNC(=O)C[C@H]1C[C@@]2(C(=O)OC)C(=C[C@H](C(C)C)O[C@@H]2C2CC2)N(Cc2ccc(Cl)cc2Cl)C1=O	none (no result: TCR-CD3 inh, PME-1 primary, Fam108B inh, HTRA1 inh)
Cc1cc([N+](=O)[O-])nn1Cc1ccc(C(=O)N/N=C/c2ccc(F)cc2)cc1	none
O=C(Nc1ccc2c(c1)OCO2)C1Cc2c(-c3ccccc3Oc3ccccc3)ccnc2O1 (configuration not stated)	none (no result: PME-1 primary, Fam108B inh, HTRA1 inh)
COc1ccc(-c2csc(CCN3N=C(C)CC3=O)n2)cc1	SIAE primary 38 | SIAE inh conf inactive
c1ccc(-c2c[nH]c3[n+]2CCCCC3)cc1	SIAE primary 19 | SIAE inh conf inactive
COC(=O)[C@]12CCCCC=C1N(Cc1ccc(OC)cc1)C(=O)[C@@H]2CC(=O)N1CCCC1	none (no result: TCR-CD3 inh, PME-1 primary, Fam108B inh, HTRA1 inh)
O=C(Nc1ccncc1)C1CCN(S(=O)(=O)c2cccc(C(F)(F)F)c2)CC1	SIAE primary 18 (no result: Fam108B inh) | SIAE inh conf inactive
S=c1[nH]ncn1/N=C/c1ccccn1	SIAE primary 17 | SIAE inh conf inactive
Cn1cc(C(=O)N2CCc3ccccc32)cn1	SIAE primary 184 | SIAE inh conf inactive
Cc1cccc(C2Nc3cccc4cccc(c34)N2)c1	none
NS(=O)(=O)c1ccc(N/N=C/c2cn(-c3ccccc3)nc2-c2cccs2)cc1	SIAE primary 23 | SIAE inh conf inactive
O=C(Nc1ccc(N2CCCCC2)cc1)c1ccc([N+](=O)[O-])o1	SIAE primary 19 | SIAE inh conf inactive
O=C(O)C1C2C=CC(C2)C1C(=O)NCCc1cccc(Cl)c1 (configuration not stated)	SIAE primary 22 | SIAE inh conf inactive
CCOC(=O)[C@]12CCCC=C1N(Cc1cccc3ccccc13)C(=O)[C@H](CC(=O)N1CCCCC1)C2	none (no result: PME-1 primary, Fam108B inh, HTRA1 inh)
Cc1c(O)ccc2c(CN3CCN(Cc4ccccc4)CC3)cc(=O)oc12	none
N=C1/C(=C\c2coc3ccccc3c2=O)C(=O)N=C2SC(c3ccncc3)=NN12	none
COc1ccccc1/C=N/N1CCN(c2ccc(Cl)cc2)CC1	none
CCc1ccc(NC(=O)C(C)Sc2nnc(CN3CCCC3)o2)cc1 (configuration not stated)	SIAE primary 19 (no result: Fam108B inh) | SIAE inh conf inactive
CC(=O)c1cccc(NC(=O)C2=CC(c3ccc4c(c3)OCO4)=NS(=O)(=O)N2C)c1	none
COc1ccc(N=C2SC(C(=O)O)CC(=O)N2Cc2ccc(OC)c(OC)c2)cc1 (configuration not stated)	SIAE primary 80 | SIAE inh conf inactive
C=CCn1c(SCC(=O)Nc2ccccc2-c2ccccc2)nnc1-c1ccccc1	none (no result: TCR-CD3 inh, PME-1 primary, Fam108B inh, HTRA1 inh)
COc1ccc(COCC(O)CN2CCc3ccccc3C2)cc1OC (configuration not stated)	SIAE primary 20 | SIAE inh conf inactive
CC(C)=CCC[C@@]1(C(=O)O)[C@@H]2C/C=C(\C)CC/C=C(\C)CC[C@H]1[C@]1(CC2)CO1	none (no result: TCR-CD3 inh, PME-1 primary, Fam108B inh, HTRA1 inh)
COc1ccc(C(=O)C(=O)N2CCN(C(=O)c3ccccc3C(F)(F)F)CC2)cc1OC	SIAE primary 22 (no result: PME-1 primary, Fam108B inh, HTRA1 inh) | SIAE inh conf inactive
CN(C(=O)c1ccc(N2CCOCC2)c([N+](=O)[O-])c1)C1CCCCC1	SIAE primary 17 | SIAE inh conf inactive
Nc1ncnc2c1ncn2[C@@H]1O[C@H](CN=C2NS(=O)(=O)c3ccccc32)[C@@H](O)[C@H]1O	none (no result: PME-1 primary, Fam108B inh)
Cc1cc(C)nc(SCCS(=O)(=O)Cc2ccc(Cl)cc2)n1	SIAE primary 20 | SIAE inh conf inactive
O=C(O)c1cc(Cl)c2c(c1)[C@@H]1C=CC[C@@H]1[C@H](c1ccc(S(=O)(=O)N3CCOCC3)cc1)N2	none (no result: TCR-CD3 inh, SIAE primary, mABHD4 FP)
CC(C)(C)OC(=O)C[C@H]1C/C=C\C[C@@H](CC(=O)NCCO)C(=O)NC[C@@H](c2ccccc2)OC1=O	none (no result: PME-1 primary, Fam108B inh)
Cn1c(=O)c2[nH]c(C(O)c3ccc(Cl)cc3)nc2n(C)c1=O (configuration not stated)	none (no result: PME-1 primary, Fam108B inh)
O=C(Nc1ccc(N2CCOCC2)cc1)c1ccc([N+](=O)[O-])cc1	SIAE primary 17 | SIAE inh conf inactive
Cc1ccc([N+](=O)[O-])c(NC(=O)COC(=O)C2CC3CCCC(C2)C3=O)c1C (configuration not stated)	none
O=S(=O)(c1ccc(F)cc1)N1CCN(Cc2cc3c(cc2Br)OCCO3)CC1	none (no result: Fam108B inh)
S=c1[nH]nc(-c2cc(-c3ccccc3)n[nH]2)n1N=Cc1c[nH]c2ccccc12	none (no result: TCR-CD3 inh, PME-1 primary, Fam108B inh, HTRA1 inh)
Nn1c(SCc2ccc(Br)cc2)nnc1-c1ccccn1	none
CC(/C=C/c1ccc(N(C)C)cc1)=N\N=C1\NC(=O)CC(C(=O)Nc2ccccc2)S1 (configuration not stated)	SIAE primary 19 | SIAE inh conf inactive
COc1ccc(C=CC(=O)c2ccc([N+](=O)[O-])cc2)cc1	none (no result: PME-1 primary, Fam108B inh)
O=Nc1c(O)[nH]c2ccc(F)cc12	SIAE primary 23 | SIAE inh conf 22
C/C(=C\C(=O)c1ccccc1)Nc1ccc(N2CCOCC2)cc1	SIAE primary 18 | SIAE inh conf inactive
CCCNC(=O)C1(C)CCN(C(=O)c2ccc3ccccc3c2)C1 (configuration not stated)	none (no result: PME-1 primary, Fam108B inh, HTRA1 inh)
O=C(NCCc1csc(-c2cccnc2)n1)c1ccc(Br)o1	SIAE primary 18 | SIAE inh conf inactive
CCN(CC)S(=O)(=O)c1cc(Br)ccc1OC	SIAE primary 18 | SIAE inh conf inactive
